Data from ChEMBL document CHEMBL1817593, “C5'-Alkyl Substitution Effects on Digitoxigenin α-l-Glycoside Cancer Cytotoxicity” (ACS Med Chem Lett, 2011).
Active and inactive are the calls of the source. The rule behind the calls is not given here.

How the values were obtained:
RXF 393 = assay: Cytotoxicity against human RXF393 cells after 48 hrs by sulforhodamine B assay; format: functional; conditions: RXF 393, 48 h
HCC 2998 = assay: Cytotoxicity against human HCC2998 cells after 48 hrs by sulforhodamine B assay; format: functional; conditions: HCC 2998, 48 h
NCI-H460 [1] = assay: Induction of apoptosis in human NCI-H460 cells in serum free medium at 50 nM after 12 hrs by Hoechst 33342/propidium iodide staining based fluorescence microscopy; format: functional
Outline: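 NCI-H460 cells exposed to a single 50 nM concentration for 12 h. Cells stained with Hoechst 33342 and propidium iodide. Blue cells with condensed or fragmented nuclei were scored as apoptotic and red, ruptured cells as necrotic. Result given as % apoptotic cell death; N = 6, one-way ANOVA.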

NCI-H460 [2] = assay: Cytotoxicity against human NCI-H460 cells assessed as cell death in serum free medium at 10000 nM after 12 hrs by Hoechst 33342/propidium iodide staining based fluorescence microscopy; format: functional
Outline: (§1)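 NCI-H460 human lung cancer cells exposed 12 h to 10 nM–10 μM drug, including a 50 nM single-concentration test. Nuclei were stained with Hoechst 33342 and necrotic cells with propidium iodide. Apoptotic cells were scored by condensed or fragmented blue nuclei and necrotic cells by red PI staining. Total cell death (apoptosis plus necrosis) was recorded; N = 6.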

NCI-H460 [3] = assay: Cytotoxicity against human NCI-H460 cells assessed as cell death in serum free medium at 100 nM after 12 hrs by Hoechst 33342/propidium iodide staining based fluorescence microscopy; format: functional; outline: as §1
NCI-H460 [4] = assay: Cytotoxicity against human NCI-H460 cells assessed as cell viability after 48 hrs by MTT assay; format: functional; conditions: NCI-H460, 48 h
Outline: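 NCI-H460 cells were exposed to drug for 48 h, and viability was read by MTT as mitochondrial enzymatic activity. GI50 was derived from dose-response curves (1 nM–10 μM). Values are from three independent experiments with duplicate determinations, given with standard error of the mean.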

T47D = assay: Cytotoxicity against human T47D cells after 48 hrs by sulforhodamine B assay; format: functional
CCRF-CEM = assay: Cytotoxicity against human CCRF-CEM cells after 48 hrs by sulforhodamine B assay; format: functional
NCI-H460 [5] = assay: Induction of apoptosis in human NCI-H460 cells in serum free medium after 12 hrs by Hoechst 33342/propidium iodide staining based fluorescence microscopy; format: functional, cell-based
Outline: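 NCI-H460 cells treated for 12 h at 10 nM to 10 μM. Total cell death (apoptosis plus necrosis) scored by Hoechst 33342/propidium iodide staining, with N = 6 and two-way ANOVA. IC50 obtained by nonlinear regression. Table values are the mean of three independent experiments with duplicate determinations.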

NCI-H460 [6] = assay: Cytotoxicity against human NCI-H460 cells assessed as cell viability at 1 nM after 48 hrs by MTT assay; format: functional; conditions: NCI-H460, 48 h, read-out: Activity
Outline: (§2)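 Viability of NCI-H460 cells was measured by MTT (mitochondrial enzymatic activity) after 48 h exposure, within a dose series spanning 1 nM–10 μM. N = 9, analysed by two-way ANOVA.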

NCI-H460 [7] = assay: Cytotoxicity against human NCI-H460 cells assessed as cell death in serum free medium at 10 nM after 12 hrs by Hoechst 33342/propidium iodide staining based fluorescence microscopy; format: functional; outline: as §1
NCI-H460 [8] = assay: Ratio of digitoxin IC50 to compound IC50 for human NCI-H460 cells after 12 hrs by Hoechst 33342/propidium iodide staining based fluorescence microscopy; format: functional
NCI-H460 [9] = assay: Cytotoxicity against human NCI-H460 cells assessed as cell viability at 500 nM after 48 hrs by MTT assay; format: functional; conditions: NCI-H460, 48 h, read-out: Activity; outline: as §2
SF-539 = assay: Cytotoxicity against human SF539 cells after 48 hrs by sulforhodamine B assay; format: functional; conditions: SF-539, 48 h
NCI-H460 [10] = assay: Cytotoxicity against human NCI-H460 cells assessed as cell death in serum free medium at 1000 nM after 12 hrs by Hoechst 33342/propidium iodide staining based fluorescence microscopy; format: functional; outline: as §1
CAKI-1 = assay: Cytotoxicity against human Caki1 cells after 48 hrs by sulforhodamine B assay; format: functional; conditions: CAKI-1, 48 h
OVCAR-8 = assay: Cytotoxicity against human OVCAR8 cells after 48 hrs by sulforhodamine B assay; format: functional; conditions: OVCAR-8, 48 h
NCI-H460 [11] = assay: Cytotoxicity against human NCI-H460 cells assessed as cell death in serum free medium at 25 nM after 12 hrs by Hoechst 33342/propidium iodide staining based fluorescence microscopy; format: functional; outline: as §1
IGROV-1 = assay: Cytotoxicity against human IGROV1 cells after 48 hrs by sulforhodamine B assay; format: functional; conditions: IGROV-1, 48 h
NCI-H460 [12] = assay: Cytotoxicity against human NCI-H460 cells assessed as cell death in serum free medium at 50 nM after 12 hrs by Hoechst 33342/propidium iodide staining based fluorescence microscopy; format: functional; outline: as §1
NCI-H460 [13] = assay: Cytotoxicity against human NCI-H460 cells assessed as cell death in serum free medium at 500 nM after 12 hrs by Hoechst 33342/propidium iodide staining based fluorescence microscopy; format: functional; outline: as §1
SK-MEL-2 = assay: Cytotoxicity against human SK-MEL-2 cells after 48 hrs by sulforhodamine B assay; format: functional
NCI/ADR-RES = assay: Cytotoxicity against human NCI/ADR-RES cells after 48 hrs by sulforhodamine B assay; format: functional
NCI-H460 [14] = assay: Cytotoxicity against human NCI-H460 cells assessed as cell viability at 50 nM after 48 hrs by MTT assay; format: functional; conditions: NCI-H460, 48 h, read-out: Activity; outline: as §2
BT-549 = assay: Cytotoxicity against human BT549 cells after 48 hrs by sulforhodamine B assay; format: functional; conditions: BT-549, 48 h
OVCAR-5 = assay: Cytotoxicity against human OVCAR5 cells after 48 hrs by sulforhodamine B assay; format: functional; conditions: OVCAR-5, 48 h
HCT-116 = assay: Cytotoxicity against human HCT116 cells after 48 hrs by sulforhodamine B assay; format: functional
U-251 = assay: Cytotoxicity against human U251 cells after 48 hrs by sulforhodamine B assay; format: functional; conditions: U-251, 48 h
NCI-H460 [15] = assay: Cytotoxicity against human NCI-H460 cells assessed as cell viability at 10 nM after 48 hrs by MTT assay; format: functional; conditions: NCI-H460, 48 h, read-out: Activity; outline: as §2
HL-60(TB) = assay: Cytotoxicity against human HL-60(TB) cells after 48 hrs by sulforhodamine B assay; format: functional; conditions: HL-60, 48 h
NCI-H460 [16] = assay: Cytotoxicity against human NCI-H460 cells assessed as cell viability at 100 nM after 48 hrs by MTT assay; format: functional; conditions: NCI-H460, 48 h, read-out: Activity; outline: as §2
NCI-H460 [17] = assay: Growth inhibition of human NCI-H460 cells after 48 hrs by MTT assay; format: functional
Outline: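 NCI-H460 viability measured by MTT (mitochondrial enzymatic activity) after 48 h exposure at 1 nM to 10 μM. GI50 derived from dose-response curves, with N = 9 and two-way ANOVA. Values are the mean of three independent experiments with duplicate determinations.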

MDA-MB-435 = assay: Cytotoxicity against human MDA-MB-435 breast cancer cells after 48 hrs by sulforhodamine B assay; format: functional; conditions: MDA-MB-435, 48 h
NCI-H460 [18] = assay: Cytotoxicity against human NCI-H460 cells assessed as cell death in serum free medium at 75 nM after 12 hrs by Hoechst 33342/propidium iodide staining based fluorescence microscopy; format: functional; outline: as §1
NCI-H460 [19] = assay: Cytotoxicity against human NCI-H460 cells assessed as cell death in serum free medium at 250 nM after 12 hrs by Hoechst 33342/propidium iodide staining based fluorescence microscopy; format: functional; outline: as §1
NCI-H460 [20] = assay: Cytotoxicity against human NCI-H460 cells assessed as cell viability at 25 nM after 48 hrs by MTT assay; format: functional; conditions: NCI-H460, 48 h, read-out: Activity; outline: as §2
K562 = assay: Cytotoxicity against human K562 cells after 48 hrs by sulforhodamine B assay; format: functional; conditions: K562, 48 h
NCI-H460 [21] = assay: Cytotoxicity against human NCI-H460 cells assessed as cell viability at 1000 nM after 48 hrs by MTT assay; format: functional; conditions: NCI-H460, 48 h, read-out: Activity; outline: as §2

C[C@@H]1O[C@@H](O[C@H]2CC[C@@]3(C)[C@H](CC[C@@H]4[C@@H]3CC[C@]3(C)[C@@H](C5=CC(=O)OC5)CC[C@]43O)C2)CC[C@H]1O [RAMNODIGIN]
GI50 (RXF 393): 1.22 nM | GI50 (HCC 2998): 16.5 nM | Activity (NCI-H460 [1]): 42.463% | Activity (NCI-H460 [2]): 100% | Activity (NCI-H460 [3]): 98.61% | GI50 (NCI-H460 [4]): 1.93 nM | GI50 (T47D): 20.6 nM | GI50 (CCRF-CEM): 8.49 nM | Activity (NCI-H460 [5]): Dose-dependent effect | IC50 (NCI-H460 [5]; NCI-H460, 12 h): 51.7 nM | viability at 0.001 µM (NCI-H460 [6]): 77% | Activity (NCI-H460 [7]): 18.12% | Ratio IC50 (NCI-H460 [8]): 4 | viability at 0.5 µM (NCI-H460 [9]): 3.69% | GI50 (SF-539): 7.8 nM | Activity (NCI-H460 [10]): 100% | GI50 (CAKI-1): 3.32 nM | GI50 (OVCAR-8): 2.5 nM | Activity (NCI-H460 [11]): 22.09% | GI50 (IGROV-1): 5.23 nM | Activity (NCI-H460 [12]): 52.04% | Activity (NCI-H460 [13]): 100% | GI50 (SK-MEL-2): inactive | GI50 (NCI/ADR-RES): 4.12 nM | viability at 0.05 µM (NCI-H460 [14]): 6.18% | GI50 (BT-549): 2.41 nM | GI50 (OVCAR-5): 17.4 nM | GI50 (HCT-116): inactive | GI50 (U-251): 12.7 nM | viability at 0.01 µM (NCI-H460 [15]): 13.9% | GI50 (HL-60(TB)): 2.96 nM | viability at 0.1 µM (NCI-H460 [16]): 5% | GI50 (NCI-H460 [17]): Dose-dependent effect | GI50 (NCI-H460 [17]; NCI-H460, 48 h): 2 nM | GI50 (MDA-MB-435): 21 nM | Activity (NCI-H460 [18]): 77.04% | Activity (NCI-H460 [19]): 100% | viability at 0.025 µM (NCI-H460 [20]): 7.14% | GI50 (K562): 19.5 nM | viability at 1 µM (NCI-H460 [21]): 3.25%
